In experiment [1] the target is T1, 5-hydroxytryptamine receptor 1A (Rattus norvegicus, UniProt P19327).
T1 sequence (P19327 whole entry): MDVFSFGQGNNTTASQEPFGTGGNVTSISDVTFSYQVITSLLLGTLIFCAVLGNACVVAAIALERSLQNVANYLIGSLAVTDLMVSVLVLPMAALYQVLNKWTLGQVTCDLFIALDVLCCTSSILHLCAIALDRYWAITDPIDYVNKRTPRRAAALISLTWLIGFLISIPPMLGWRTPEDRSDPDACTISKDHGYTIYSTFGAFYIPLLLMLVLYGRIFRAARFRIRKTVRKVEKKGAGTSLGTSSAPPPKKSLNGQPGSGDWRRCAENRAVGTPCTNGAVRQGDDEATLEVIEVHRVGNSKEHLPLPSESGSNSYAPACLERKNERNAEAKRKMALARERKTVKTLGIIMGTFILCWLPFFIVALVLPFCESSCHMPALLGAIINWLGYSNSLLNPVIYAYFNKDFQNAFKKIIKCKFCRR
Kind of experiment: Inhibitory activity against 5-hydroxytryptamine 1A receptor in rats, using [3H]8-OH-DPAT as radioligand. The gist of the method: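 Rat whole-brain membranes (minus brainstem and cerebellum) in 50 mM Tris pH 8.0 with 120 mM NaCl, 4 mM CaCl2, 4 mM MgCl2 and 10 μM pargyline. Rapid filtration, then scintillation counting. Nonspecific binding defined with 10 μM 5-HT. IC50 by semi-log plot and linear regression.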

Experiment [2] concerns the target D(2) dopamine receptor (Rattus norvegicus, UniProt P61169). Description: Inhibitory activity against Dopamine receptor D2 in rats using [3H]spiperone as radioligand. The gist of the method: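 Rat striatal membranes in 50 mM potassium phosphate buffer pH 7.4 were incubated with 0.5 nM [3H]spiperone for 10 min at 37 °C. Specific binding was defined with 10 μM 6,7-ADTN.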

Experiment [3] concerns Rattus norvegicus. Description: Effect evaluated in vivo on 5-HTP accumulation in limbic system at a dose 3.1 umol/kg (s.c.). Type of experiment: functional. The gist of the method:
(§1)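 Male Sprague-Dawley rats (200–300 g) were pretreated with reserpine 5 mg/kg sc 18 h before. Test compound was given sc at 5 mL/kg in neutral solution. 5-HT synthesis rate was indexed by […] 5-HTP accumulation after decarboxylase inhibition with NSD 1015, measured by HPLC-electrochemical detection. Dose-response used 4–6 dose levels, n = 4.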

Experiment [4] concerns Rattus norvegicus. Kind of experiment: Effect evaluated in vivo on 5-HTP accumulation in limbic system at a dose 50 umol/kg (s.c.). In kind it is functional. The gist of the method:
as §1

The test system of experiment [5] is Rattus norvegicus. Description: Effect evaluated in vivo on 5-HTP accumulation in NE-rich hemispheres at a 0.80 dose uM/kg(sc). Type of experiment: functional. The gist of the method: (§2)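 Male Sprague-Dawley rats (200–300 g) were pretreated with reserpine 5 mg/kg sc 18 h beforehand. Test drug was given at neutral pH, 5 mL/kg. Aromatic amino acid decarboxylase was blocked with NSD 1015. 5-HTP in the dissected brain region was assayed by HPLC with electrochemical detection.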

The subject of experiment [6] is Rattus norvegicus. Kind of experiment: Effect evaluated in vivo on 5-HTP accumulation in corpus striatum at a dose 12.5 umol/kg (s.c.). In kind it is functional. The gist of the method:
as §2

In experiment [7] the test system is Rattus norvegicus. Description: Effect evaluated in vivo on 5-HTP accumulation in corpus striatum at a dose 3.1 umol/kg (s.c.). Type of experiment: functional. The gist of the method:
as §2

The test system of experiment [8] is Rattus norvegicus. Kind of experiment: Effect evaluated in vivo on 5-HTP accumulation in limbic system after subcutaneous administration. Type of experiment: functional. The note with it: sc. The gist of the method: as §2
In experiment [9] the test system is Rattus norvegicus. Kind of experiment: Effect evaluated in vivo on 5-HTP accumulation in corpus striatum at a dose 50 umol/kg (s.c.). Type of experiment: functional. The gist of the method:
as §2

For experiment [10], the system named is Rattus norvegicus. Kind of experiment: Effect evaluated in vivo on 5-HTP accumulation in limbic system at a dose 0.80 umol/kg (s.c.). In kind it is functional. The gist of the method: as §1
Experiment [11] deals with Rattus norvegicus. Description: Effect evaluated in vivo on 5-HTP accumulation in limbic system at a dose 12.5 umol/kg (s.c.). Type of experiment: functional. The gist of the method: as §1
Experiment [12] concerns Rattus norvegicus. Kind of experiment: Effect evaluated in vivo on 5-HTP accumulation in NE-rich hemispheres after subcutaneous administration. Type of experiment: functional. As to conditions: sc. The gist of the method: as §2
The test system of experiment [13] is Rattus norvegicus. Description: Effect evaluated in vivo on 5-HTP accumulation in NE-rich hemispheres at a 12.5 dose uM/kg(sc). In kind it is functional. The gist of the method: as §2
In experiment [14] the test system is Rattus norvegicus. Description: Effect evaluated in vivo on 5-HTP accumulation in NE-rich hemispheres at a 50 dose uM/kg(sc). Type of experiment: functional. The gist of the method: as §2
For experiment [15], the system named is Rattus norvegicus. Kind of experiment: Effect evaluated in vivo on 5-HTP accumulation in corpus striatum after subcutaneous administration. Type of experiment: functional. The gist of the method: as §2
Experiment [16] concerns Rattus norvegicus. Kind of experiment: Effect evaluated in vivo on 5-HTP accumulation in corpus striatum at a dose 0.80 umol/kg (s.c.). Type of experiment: functional. The gist of the method:
as §2

Experiment [17] has as its system Rattus norvegicus. Kind of experiment: The compound was tested in vivo for locomotor activity in rats at 0.2 umol/kg after subcutaneous administration.
Experiment [18] deals with Rattus norvegicus. Kind of experiment: Effect evaluated in vivo on 5-HTP accumulation in corpus striatum at ED50 umol/kg after subcutaneous administration. Type of experiment: functional. The note with it: sc. The gist of the method: as §2
Experiment [19] relates to Rattus norvegicus. Description: Effect evaluated in vivo on 5-HTP accumulation in NE-rich hemispheres at ED50 umol/kg after subcutaneous administration. In kind it is functional. The note with it: sc. The gist of the method:
as §2

Experiment [20] concerns Rattus norvegicus. Kind of experiment: Effect evaluated in vivo on 5-HTP accumulation in NE-rich hemispheres at a 3.1 dose uM/kg(sc). In kind it is functional. The gist of the method:
as §2

The subject of experiment [21] is Rattus norvegicus. Description: The compound was tested in vivo for locomotor activity in rats at 50 umol/kg after subcutaneous administration. Type of experiment: functional. The gist of the method:
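Male Sprague-Dawley rats received reserpine 5 mg/kg sc in the neck 18 h before testing. Test compound was given sc in the neck (n = 4). Rats were placed singly in photocell motility meters immediately after dosing, and counts were accumulated over 30 min (tests 9 a.m.–1 p.m.). Gross behaviour, including 5-HT syndrome, was observed throughout.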

pIC50: −log10 of the molar value.

Chain of D(2) dopamine receptor (P61169 whole entry): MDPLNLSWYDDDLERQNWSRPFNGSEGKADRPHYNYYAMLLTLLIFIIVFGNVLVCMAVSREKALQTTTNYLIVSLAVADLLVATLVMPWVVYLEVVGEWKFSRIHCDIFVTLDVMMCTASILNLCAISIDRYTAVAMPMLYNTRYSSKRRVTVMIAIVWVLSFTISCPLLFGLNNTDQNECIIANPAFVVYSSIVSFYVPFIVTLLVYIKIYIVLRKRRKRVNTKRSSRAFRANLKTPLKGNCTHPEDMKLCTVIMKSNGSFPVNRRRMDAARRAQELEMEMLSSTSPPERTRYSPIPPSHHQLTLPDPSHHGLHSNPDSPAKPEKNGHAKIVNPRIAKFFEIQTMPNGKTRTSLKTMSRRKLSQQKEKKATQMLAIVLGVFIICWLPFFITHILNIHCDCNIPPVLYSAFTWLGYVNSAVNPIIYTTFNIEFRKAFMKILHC

Turning to `CCN1CCc2cccc(O)c2CC1`, the pIC50 was 6.20 in experiment [1] and 4.85 in experiment [2]. The Control stood at 89% in [3]; 46% in experiment [4]; 108 µM/kg in experiment [5]; 56% in [6]; 96% in experiment [7]; 54% in [9]. For the same compound, the Control in experiment [10] worked out at 99%; in experiment [11], 48%; in [13], 49%; in experiment [14], 48%; in experiment [16], 100%. The ED50 in experiment [8] worked out at 5 µmol/kg; in experiment [12], 6 µmol/kg; in experiment [15] (sc) it was 6.5 µmol/kg. Also, the Locomotor activity in [17] was 31.
For the compound `CN1CCc2cccc(O)c2CC1`, the Control worked out at 106% in experiment [3]; 57% in [4]; 104% in [7]; 54% in experiment [9]; 72% in [11]; 73% in experiment [13]. Further, the Control in experiment [20] is on record as 96%; in [14] it was 58%; in experiment [15] it was 70%. Moreover, the ED50 in experiment [18] came out at 11 µmol/kg; in [8], 10 µmol/kg; in [19], 12 µmol/kg. This compound also gave a Locomotor activity in [17] of 6.
Consider `CCCCN1CCc2ccc(O)cc2CC1`, for which the values for the Control in experiment [4], in experiment [9] and in experiment [14] were 119%, 106% and 114%, respectively.
In the case of `CCN1CCc2cccc(OC)c2CC1`, the pIC50 in experiment [1] is 6.68; in [2], 5.66. Further, the results for the Control in experiment [4], in experiment [9] and in experiment [14] were 66%, 66% and 64%, respectively. This compound gave a Locomotor activity in experiment [21] of 62.

In general, pIC50 refers to the IC50 on a negative log10 scale, so that one unit is a factor of ten. The low end stands for a large IC50, the high end for a small IC50. For orientation: ED50 means the dose that gives a 50% effect, or the effect in half of the subjects. High values mean a need for a large dose, low ones an effect at a small dose.

(Values after ChEMBL document CHEMBL1125331, “6-Hydroxy-3-n-propyl-2,3,4,5-tetrahydro-1H-3-benzazepine and analogs: new centrally acting 5-HT1A receptor agonists” (J Med Chem, 1992).)
